Assay results reported in ChEMBL document CHEMBL1157184, “Hymenoic acid, a novel specific inhibitor of human DNA polymerase lambda from a fungus of Hymenochaetaceae sp” (Bioorg Med Chem, 2008).

How the values were obtained:
DNA polymerase lambda = molecular target: T1, DNA polymerase lambda (Homo sapiens, UniProt Q9UGP5); test: Inhibition of human DNA polymerase lambda
T1 sequence (Q9UGP5 whole entry): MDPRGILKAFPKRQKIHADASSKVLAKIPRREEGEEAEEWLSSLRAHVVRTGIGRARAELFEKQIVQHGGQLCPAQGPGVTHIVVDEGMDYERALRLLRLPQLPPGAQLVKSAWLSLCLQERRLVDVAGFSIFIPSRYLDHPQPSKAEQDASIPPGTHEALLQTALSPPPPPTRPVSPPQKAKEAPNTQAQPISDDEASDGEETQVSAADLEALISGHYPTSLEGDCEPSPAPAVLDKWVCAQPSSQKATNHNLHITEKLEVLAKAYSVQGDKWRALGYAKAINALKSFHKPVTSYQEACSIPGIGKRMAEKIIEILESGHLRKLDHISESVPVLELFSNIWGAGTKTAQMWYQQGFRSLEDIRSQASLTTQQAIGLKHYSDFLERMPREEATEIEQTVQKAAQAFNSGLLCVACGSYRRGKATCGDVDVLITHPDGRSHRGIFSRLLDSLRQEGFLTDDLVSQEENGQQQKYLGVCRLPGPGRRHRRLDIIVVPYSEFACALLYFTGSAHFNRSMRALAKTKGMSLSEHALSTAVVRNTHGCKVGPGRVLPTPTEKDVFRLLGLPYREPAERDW
How it was run: (§1)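 Dose-response was run on 0.05 U of full-length (residues 1–575), del-1 (133–575) or del-2 (245–575) human pol λ. Compound in DMSO was preincubated 10 min at 0 °C, then the reaction ran 60 min at 37 °C with poly(dA)/oligo(dT)12-18 and dTTP. Activity relative to the no-compound control; means ± SEM of three independent experiments.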

DNA polymerase beta = DNA polymerase beta (Homo sapiens, UniProt P06746); test: Inhibition of human DNA polymerase beta
[1] = Inhibition of human N terminal deleted DNA polymerase lambda Del-1 mutant; how it was run: as §1
[2] = Inhibition of human N terminal deleted DNA polymerase lambda Del-2 mutant; how it was run: as §1

## C/C(=C\CC[C@H](C)C(=O)O)[C@H]1CC[C@H](C(=O)O)CC1 [HYMENOIC ACID]
DNA polymerase lambda
  IC50: 91.7 µM
DNA polymerase beta
  IC50: > 200 µM
[1]
  IC50: > 200 µM
[2]
  IC50: > 200 µM
